The source of these data is ChEMBL document CHEMBL2406957, “C-(α-d-Glucopyranosyl)-phenyldiazomethanes-irreversible inhibitors of α-glucosidase” (Bioorg Med Chem, 2013).

SMILES strings stand for the structures. Calls of active or inactive are those of the source. The rule behind the calls is not given here.

For series [1], the system named is Saccharomyces cerevisiae. The series is described as follows: Inhibition of Saccharomyces cerevisiae alpha-glucosidase using PNPG as substrate at 60 uM incubated for 40 mins prior to substrate addition measured after 5 mins by spectrophotometry relative to control. The method in brief: (§1)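 Enzyme (final 4 µg/mL, 0.064 µM) incubated 40 min at 30 °C in pH 7.5 buffer with compound at final 0.01–0.08 mM. Aliquot then added to 2 mM PNPG in pH 6.8 buffer for 5 min at 30 °C. Reaction quenched with Na2CO3, p-nitrophenolate read at 400 nm. Residual activity expressed relative to enzyme control.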

The nature of series [2]: Reversible inhibition of Saccharomyces cerevisiae alpha-glucosidase using PNPG as substrate.
A short description of series [3]: Irreversible inhibition of Saccharomyces cerevisiae alpha-glucosidase using PNPG as substrate by Kitz-Wilson plot analysis. The method in brief:
(§2)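 Yeast α-glucosidase (final 4 µg/mL, 0.064 µM) preincubated at 30 °C in pH 7.5 Tris–HCl with inhibitor at final 0.01–0.08 mM. Aliquots taken at 5–40 min into 2 mM PNPG (pH 6.8), 5 min at 30 °C, Na2CO3 quench, A400. Activity as % of no-inhibitor control. kobs from first-order fits; Ki and ki from double-reciprocal Kitz–Wilson replot.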

Series [4] in a line: Inhibition of Saccharomyces cerevisiae alpha-glucosidase using PNPG as substrate incubated for 40 mins prior to substrate addition measured after 5 mins by spectrophotometry. Put shortly:
as §1

Series [5] concerns Saccharomyces cerevisiae. The series is described as follows: Irreversible inhibition of Saccharomyces cerevisiae alpha-glucosidase using PNPG as substrate at 0.04 mM incubated for 5 to 40 mins prior to substrate addition measured after 5 mins by spectrophotometry in presence of (2R,3R,4R,5S,6R)-2-((R)-amino(phenyl)methyl)-6-(hydroxymethyl)tetrahydro-2H-pyran-3,4,5-triol.
The nature of series [6]: Half life of the compound in buffer at 50 uM at pH 3.0 by UV-vis spectrophotometric analysis. The format is physicochemical. Put shortly:
(§3)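 Isolated diazo compound dissolved at 50 μM in buffer of set pH (7.0 down to 3.0) in a cuvette; UV spectra scanned 190–350 nm every 30 s at room temperature until no further change. Blue shift of λmax followed; decay fitted to a single exponential, t1/2 = t1 ln2.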

Series [7] deals with Saccharomyces cerevisiae. The series is described as follows: Irreversible inhibition of Saccharomyces cerevisiae alpha-glucosidase using PNPG as substrate assessed as residual enzyme activity incubated for 5 to 40 mins prior to substrate addition measured after 5 mins by spectrophotometry. Put shortly:
as §2

Series [8] can be described thus: Half life of the compound in buffer at 50 uM at pH 4.0 by UV-vis spectrophotometric analysis. The class given is physicochemical. The method in brief:
as §3

Series [9] is described as follows: Half life of the compound in buffer at 50 uM at pH 5.0 by UV-vis spectrophotometric analysis. The format is physicochemical. Put shortly:
as §3

Series [10] can be described thus: Half life of the compound in buffer at 50 uM at pH 6.0 by UV-vis spectrophotometric analysis. The class given is physicochemical. The method in brief: as §3
Series [11] in a line: Chemical stability of the compound in neutral media at 50 uM at pH 7.0 by UV-vis spectrophotometric analysis. To be noted: buffer, pH 7, 50 µM. The format is physicochemical. Put shortly:
as §3

The inhibition is how much of the control response was suppressed. As a reminder, the IC50 is the midpoint of a concentration-inhibition curve. Low values mean inhibition by little substance, high ones a need for much substance. In general, half-life refers to how long it takes for the measured level to halve. A lower half-life goes with rapid decline.

In turn, `N#Cc1ccc(C[C@H]2O[C@H](CO)[C@@H](O)[C@H](O)[C@H]2O)cc1` yielded an inhibition in the series with Saccharomyces cerevisiae [1] of 40%.
Compound `N#Cc1ccc([C@H](O)[C@H]2O[C@H](CO)[C@@H](O)[C@H](O)[C@H]2O)cc1` displayed an inhibition in the series on Saccharomyces cerevisiae [1] of 40%.
With `N[C@H](c1ccccc1)[C@H]1O[C@H](CO)[C@@H](O)[C@H](O)[C@H]1O`, the Ki in series [2] stood at 1.1 µM.
Compound `N#Cc1ccc(C(=[N+]=[N-])[C@H]2O[C@H](CO)[C@@H](O)[C@H](O)[C@H]2O)cc1` had a Ki in series [3] of 2160 µM. The same compound came in with an IC50 in [4] of 20.6 µM. Also, the inhibition is 90% with Saccharomyces cerevisiae [1] and “Dose-dependent effect” in the series on Saccharomyces cerevisiae [7]. Further, the inhibition result in the series with Saccharomyces cerevisiae [5] is “inactive”. The half-life at 50 µM in series [6] is 0.183 min; in series [8], 0.483 min; in series [9], 2.35 min; in [10] it was 4.2 min. In series [11], the Stability result is “Stable”.
